Here are results for 15 compounds from ChEMBL document CHEMBL2010704 (J Med Chem, 2012).

Calls of active or inactive are those of the source. No cut-off for these calls is given here. Bounds are passed on as bounds.

Data set [1] addresses T1, ABCG2 (Homo sapiens, UniProt Q9UNQ0).
T1 sequence (Q9UNQ0 whole entry): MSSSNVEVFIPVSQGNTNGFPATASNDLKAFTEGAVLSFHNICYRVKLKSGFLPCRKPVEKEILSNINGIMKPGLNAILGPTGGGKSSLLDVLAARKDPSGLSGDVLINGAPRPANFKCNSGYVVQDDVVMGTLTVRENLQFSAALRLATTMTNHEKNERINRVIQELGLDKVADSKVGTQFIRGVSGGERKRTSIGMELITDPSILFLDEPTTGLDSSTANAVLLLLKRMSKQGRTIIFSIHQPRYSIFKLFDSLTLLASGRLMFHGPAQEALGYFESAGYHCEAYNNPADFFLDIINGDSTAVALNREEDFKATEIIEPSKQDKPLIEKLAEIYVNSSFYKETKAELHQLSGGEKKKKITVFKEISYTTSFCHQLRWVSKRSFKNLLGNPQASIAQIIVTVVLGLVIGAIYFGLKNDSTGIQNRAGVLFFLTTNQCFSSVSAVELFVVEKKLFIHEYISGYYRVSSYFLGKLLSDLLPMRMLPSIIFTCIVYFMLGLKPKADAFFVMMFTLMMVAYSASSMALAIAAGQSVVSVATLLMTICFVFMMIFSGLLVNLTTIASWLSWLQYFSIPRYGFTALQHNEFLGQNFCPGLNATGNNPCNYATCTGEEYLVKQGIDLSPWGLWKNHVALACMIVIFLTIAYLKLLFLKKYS
The experiment in a line: Inhibition of ABCG2-mediated mitoxantrone efflux in HEK293 cells at 5 uM by flow cytometry relative to 5 uM of GF120918. It is filed as cell-based. The conditions noted are these: HEK293 cells with ABCG2-mediated efflux, probe mitoxantrone. Summed up: (§1)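 HEK293-ABCG2 cells seeded at 1 × 10^5 cells/well and grown 48 h, then loaded with 5 μM mitoxantrone for 30 min at 37 °C with or without compound. Cells washed in PBS and trypsinized; intracellular fluorescence read by flow cytometry on at least 10,000 events. […] IC50 from a concentration range; mean ± SD, n ≥ 3.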

The target of data set [2] is T1, ABCG2. In words: Inhibition of ABCG2-mediated mitoxantrone efflux in HEK293 cells at 1 uM by flow cytometry relative to 5 uM of GF120918. It is filed as cell-based. The conditions noted are these: HEK293 cells with ABCG2-mediated efflux, probe mitoxantrone. Summed up: as §1
Background: In flow cytometry, cells or beads pass a laser one at a time.

The target in the next data set is MRP1 (ABCC1) (Homo sapiens, UniProt P33527). In words: Inhibition of MRP1/ABCC1-mediated calcein efflux in HEK293 cells at 1 uM by flow cytometry relative to untreated control. It is filed as cell-based. The settings on record: HEK293 cells with MRP1/ABCC1-mediated efflux, probe calcein.
The target of data set [3] is T2, P-glycoprotein (ABCB1) (Homo sapiens, UniProt P08183). The experiment in a line: Inhibition of P-glycoprotein/ABCB1-mediated mitoxantrone efflux in HEK293 cells at 5 uM by flow cytometry relative to 5 uM of GF120918. The data set is classed as cell-based. The settings on record: HEK293 cells with P-glycoprotein/ABCB1-mediated efflux, probe mitoxantrone.
For data set [4], the target named is T2, P-glycoprotein (ABCB1). In words: Inhibition of P-glycoprotein/ABCB1-mediated mitoxantrone efflux in HEK293 cells at 1 uM by flow cytometry relative to 5 uM of GF120918. It is filed as cell-based. The settings on record: HEK293 cells with P-glycoprotein/ABCB1-mediated efflux, probe mitoxantrone.
Data set [5] deals with P-glycoprotein 1 (Homo sapiens). In words: Inhibition of P-glycoprotein/ABCB1-mediated mitoxantrone efflux in HEK293 cells at 5 uM by flow cytometry relative to untreated control. The settings on record: HEK293 cells with P-glycoprotein/ABCB1-mediated efflux, probe mitoxantrone.
Data set [6] in a line: Cytotoxicity against human HEK293 cells transfected with ABCG2 after 72 hrs by MTT assay. The data set is classed as ADME, cell-based. The conditions noted are these: read-out: IG50. Summed up: (§2)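 HEK293-ABCG2 cells (DMEM high glucose, 10% FBS, 0.75 mg/mL G418) seeded at 1 × 10^4 cells/well, left overnight, then exposed to increasing compound concentrations (up to 100 μM) for 72 h at 37 °C, 5% CO2. Viability read by MTT colorimetric assay and expressed as % of control cells in medium with 0.1% DMSO (v/v).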
(Tetrazolium assays rely on reduction of a dye to a coloured formazan, in cell work by metabolically active cells.)

The target in data set [7] is T3, Broad substrate specificity ATP-binding cassette transporter ABCG2 (Homo sapiens, UniProt Q9UNQ0).
T3 sequence (Q9UNQ0 whole entry): T1 sequence (Q9UNQ0 whole entry)
In words: Inhibition of ABCG2-mediated mitoxantrone efflux in HEK293 cells by flow cytometry. The data set is classed as cell-based. Summed up: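 HEK293-ABCG2 cells seeded at 1 × 10^5 cells/well and grown 48 h, then loaded with 5 μM mitoxantrone for 30 min at 37 °C with or without compound. Cells washed in PBS and trypsinized; intracellular fluorescence read by flow cytometry on at least 10,000 events.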

For data set [8], the system named is ABCG2. In words: Therapeutic index, ratio of GI50 for human HEK293 cells transfected with ABCG2 to IC50 for ABCG2-mediated mitoxantrone efflux in HEK293 cells. The conditions noted are these: HEK293 cells transfected with ABCG2, probe mitoxantrone. The data set is classed as cell-based. In outline:
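Therapeutic index is IG50 for cytotoxicity (72-h MTT in HEK293-ABCG2 cells) divided by IC50 for inhibition of ABCG2-mediated mitoxantrone efflux measured by flow cytometry.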

Data set [9] concerns HEK293. The experiment in a line: Cytotoxicity against human HEK293 cells transfected with ABCG2 at 10 uM after 72 hrs by MTT assay. It is filed as ADME, cell-based. The settings on record: hek293, 72 h. Summed up:
as §2

The test system of data set [10] is HEK293. In words: Drug uptake in human HEK293 cells transfected with ABCG2 after 30 mins by LC-ESI-MS/MS analysis relative to control. It is filed as ADME, cell-based. The settings on record: hek293, 0.5 h.
Data set [11] deals with HEK293. The experiment in a line: Drug uptake in human HEK293 cells transfected with ABCG2 after 30 mins by LC-ESI-MS/MS analysis in presence of GF120918 relative to control. It is filed as ADME, cell-based. The settings on record: hek293, 0.5 h.
Data set [12] concerns HEK293. In words: Effect on ABCG2 expression in human HEK293 cells at 0.2 to 10 uM after 72 hrs by Western blotting analysis. The data set is classed as functional, cell-based.
In data set [13] the test system is HEK293. The experiment in a line: Drug metabolism in human HEK293 cells transfected with ABCG2 at 0.2 to 1 uM after 72 hrs. The data set is classed as ADME, cell-based. The conditions noted are these: hek293, 72 h.
In data set [14] the target is T3, Broad substrate specificity ATP-binding cassette transporter ABCG2. In words: Noncompetitive inhibition of ABCG2 expressed in HEK293 cells in presence of mitoxantrone. The data set is classed as cell-based.
The subject of data set [15] is HEK293. In words: Cytotoxicity against human control HEK293 cells assessed as cell death at 100 uM after 72 hrs by MTT assay. The conditions noted are these: hek293, 72 h.
Data set [16] has as its target T3, Broad substrate specificity ATP-binding cassette transporter ABCG2. In words: Inhibition of ABCG2 expressed in human HEK293 assessed as potentiation of mitoxantrone-mediated cytotoxicity at 0.2 uM after 72 hrs by MTT assay relative to control. The settings on record: hek293, 72 h. It is filed as cell-based. In outline:
(§3)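 Chemosensitization: HEK293-ABCG2 cells seeded at 1 × 10^4 cells/well, left overnight, then co-treated for 72 h at 37 °C, 5% CO2 with compound plus increasing mitoxantrone or SN-38 (0−0.5 μM). Viability measured by MTT and expressed as % of untreated control. Mean ± SD from at least three independent experiments, each in triplicate.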

For data set [17] the target is unchanged. In words: Inhibition of ABCG2 expressed in human HEK293 assessed as potentiation of SN-38-mediated cytotoxicity at 0.2 uM after 72 hrs by MTT assay relative to control. It is filed as cell-based. The conditions noted are these: hek293, 72 h. Summed up: as §3

MRP1 (ABCC1), sequence (P33527 whole entry): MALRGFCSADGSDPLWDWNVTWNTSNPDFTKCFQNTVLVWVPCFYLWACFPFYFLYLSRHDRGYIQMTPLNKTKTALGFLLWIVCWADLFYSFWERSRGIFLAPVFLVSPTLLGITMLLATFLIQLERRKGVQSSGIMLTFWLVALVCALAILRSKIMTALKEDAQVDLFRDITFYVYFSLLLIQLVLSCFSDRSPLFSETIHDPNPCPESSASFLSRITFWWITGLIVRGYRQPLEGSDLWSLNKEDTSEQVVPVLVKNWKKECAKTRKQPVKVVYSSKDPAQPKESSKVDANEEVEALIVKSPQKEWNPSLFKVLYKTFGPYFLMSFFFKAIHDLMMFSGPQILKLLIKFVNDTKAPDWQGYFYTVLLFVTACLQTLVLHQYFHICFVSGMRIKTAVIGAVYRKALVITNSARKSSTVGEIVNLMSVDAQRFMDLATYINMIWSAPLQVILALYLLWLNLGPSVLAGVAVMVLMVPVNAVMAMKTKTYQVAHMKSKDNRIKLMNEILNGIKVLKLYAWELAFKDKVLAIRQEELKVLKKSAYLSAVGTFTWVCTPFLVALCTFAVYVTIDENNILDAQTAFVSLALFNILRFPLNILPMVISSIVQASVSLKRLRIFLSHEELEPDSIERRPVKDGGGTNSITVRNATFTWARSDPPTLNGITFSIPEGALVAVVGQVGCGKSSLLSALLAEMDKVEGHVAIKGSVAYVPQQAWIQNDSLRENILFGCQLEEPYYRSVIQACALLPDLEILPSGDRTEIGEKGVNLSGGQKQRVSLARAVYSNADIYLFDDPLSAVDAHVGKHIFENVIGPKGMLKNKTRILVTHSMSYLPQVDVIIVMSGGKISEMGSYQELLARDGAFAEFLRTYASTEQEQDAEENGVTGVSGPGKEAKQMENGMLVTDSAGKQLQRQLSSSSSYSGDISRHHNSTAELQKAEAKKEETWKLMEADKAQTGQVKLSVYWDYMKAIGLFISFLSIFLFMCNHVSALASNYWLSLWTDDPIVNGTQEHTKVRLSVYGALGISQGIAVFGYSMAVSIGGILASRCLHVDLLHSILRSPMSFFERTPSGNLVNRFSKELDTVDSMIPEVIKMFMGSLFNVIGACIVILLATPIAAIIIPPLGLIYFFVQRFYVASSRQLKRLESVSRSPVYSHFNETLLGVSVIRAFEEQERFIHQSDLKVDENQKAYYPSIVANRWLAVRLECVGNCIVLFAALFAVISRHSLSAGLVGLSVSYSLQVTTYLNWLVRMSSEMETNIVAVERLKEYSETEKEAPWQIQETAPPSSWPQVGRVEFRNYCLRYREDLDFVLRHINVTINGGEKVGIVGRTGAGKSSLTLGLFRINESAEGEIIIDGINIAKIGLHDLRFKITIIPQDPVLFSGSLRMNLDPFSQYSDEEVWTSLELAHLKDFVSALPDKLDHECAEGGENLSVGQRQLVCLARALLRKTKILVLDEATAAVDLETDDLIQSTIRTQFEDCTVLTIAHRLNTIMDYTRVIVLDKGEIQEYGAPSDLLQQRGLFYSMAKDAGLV
T2 sequence (P08183 whole entry): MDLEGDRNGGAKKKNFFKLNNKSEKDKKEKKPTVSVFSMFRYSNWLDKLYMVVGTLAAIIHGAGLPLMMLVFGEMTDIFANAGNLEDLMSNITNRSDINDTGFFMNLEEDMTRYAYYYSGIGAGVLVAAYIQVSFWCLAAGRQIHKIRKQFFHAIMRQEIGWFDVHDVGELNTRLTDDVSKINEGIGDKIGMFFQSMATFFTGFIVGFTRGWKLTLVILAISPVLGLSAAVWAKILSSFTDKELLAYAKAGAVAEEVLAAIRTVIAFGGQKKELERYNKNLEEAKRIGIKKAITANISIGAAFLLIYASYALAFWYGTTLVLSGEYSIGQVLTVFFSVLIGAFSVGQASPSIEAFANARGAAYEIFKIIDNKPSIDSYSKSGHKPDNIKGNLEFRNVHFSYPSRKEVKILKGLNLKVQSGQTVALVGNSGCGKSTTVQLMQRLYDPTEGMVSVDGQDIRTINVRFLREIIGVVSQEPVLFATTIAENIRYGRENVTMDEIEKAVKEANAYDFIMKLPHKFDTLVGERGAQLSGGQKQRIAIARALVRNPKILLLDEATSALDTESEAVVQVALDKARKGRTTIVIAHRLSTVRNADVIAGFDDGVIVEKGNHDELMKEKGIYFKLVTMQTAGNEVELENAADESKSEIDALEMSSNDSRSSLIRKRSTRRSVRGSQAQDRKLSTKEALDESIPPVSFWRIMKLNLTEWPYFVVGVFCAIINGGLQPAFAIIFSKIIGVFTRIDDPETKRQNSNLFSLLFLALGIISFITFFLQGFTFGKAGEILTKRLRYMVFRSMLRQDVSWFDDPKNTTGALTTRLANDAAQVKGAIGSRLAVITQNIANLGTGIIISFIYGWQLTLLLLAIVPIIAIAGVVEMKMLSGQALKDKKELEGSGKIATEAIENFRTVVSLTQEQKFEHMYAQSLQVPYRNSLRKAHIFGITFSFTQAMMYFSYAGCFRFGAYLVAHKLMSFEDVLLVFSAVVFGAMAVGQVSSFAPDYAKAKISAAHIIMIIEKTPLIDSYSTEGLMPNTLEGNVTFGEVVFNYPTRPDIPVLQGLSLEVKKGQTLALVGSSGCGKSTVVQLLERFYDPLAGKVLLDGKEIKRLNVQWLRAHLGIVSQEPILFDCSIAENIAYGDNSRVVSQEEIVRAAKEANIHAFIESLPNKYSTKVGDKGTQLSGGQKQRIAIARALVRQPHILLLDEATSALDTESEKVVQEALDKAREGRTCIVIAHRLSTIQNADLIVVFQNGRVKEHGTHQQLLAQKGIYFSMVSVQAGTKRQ

As for `O=C(c1cc(=O)c2c(OCc3ccccc3)cccc2o1)N1CCN(Cc2ccccc2)CC1`, the inhibition at 5 µM on ABCG2 [1] came out at 48.3%. Besides, at ABCG2 [2], the inhibition at 1 µM was 16.5%.
Turning to `O=C(c1cc(=O)c2c(O)cccc2o1)N1CCN(c2ccccc2)CC1`, the inhibition at 5 µM against ABCG2 [1] turned out to be 9.8%. Besides, on ABCG2 [2], the inhibition at 1 µM amounted to 5.5%.
For `O=C(c1cc(=O)c2c(OCc3ccccc3)cccc2o1)N1CCN(c2ccccc2)CC1` the same measures were 66.1% and 21.3%.
For `COc1ccc(CCNC(=O)c2cc(=O)c3c(O)cccc3o2)cc1OC`, the inhibition at 1 µM on MRP1 (ABCC1) is 3.37%; on P-glycoprotein (ABCB1) [4], -20.5%; at ABCG2 [2], 34.4%. In addition, the results for the inhibition at 5 µM (against P-glycoprotein (ABCB1) [3]; on ABCG2 [1]; in data set [5]) were -29%, 62.5% and 5.47%, respectively.
Consider `O=C(O)c1cc(=O)c2c(O)cccc2o1`, for which the inhibition at 5 µM on ABCG2 [1] is -2%. The inhibition at 1 µM against ABCG2 [2] was -1.2%.
Turning to `COc1ccc2c3c([nH]c2c1)[C@H](CC(C)C)N1C(=O)[C@H](CCC(=O)OC(C)(C)C)NC(=O)[C@@H]1C3`, the GI50 at 72 h in data set [6] turned out to be 18000 nM.
`COc1ccc2[nH]cc(CCNC(=O)c3cc(=O)c4c(OCCc5ccccc5)cccc4o3)c2c1`: the inhibition at 1 µM at MRP1 (ABCC1) is 2.36%; at P-glycoprotein (ABCB1) [4] it was -14%. Also, the inhibition at 5 µM is -14.8% at P-glycoprotein (ABCB1) [3] and 5.12% in data set [5]. The compound further came in with an IC50 in data set [7] of 160 nM.
Consider `COc1ccc(CCOc2cccc3oc(C(=O)O)cc(=O)c23)cc1OC`, for which the inhibition at 5 µM on ABCG2 [1] stood at 26.7%. For the same compound, the inhibition at 1 µM against ABCG2 [2] is 6.1%.
With `CC(C)=CCc1c(O)cc2oc(-c3ccccc3)cc(=O)c2c1O`, the selectivity ratio in the data set on ABCG2 [8] was 40.
On to `O=C(c1cc(=O)c2c(OCc3ccccc3)cccc2o1)N1CCN(c2ccccn2)CC1`, for which, at ABCG2 [1], the inhibition at 5 µM was found to be 46.2%. For the same compound, on ABCG2 [2], the inhibition at 1 µM turned out to be 18.1%.
Consider `COc1ccc2[nH]cc(CCNC(=O)c3cc(=O)c4c(OCc5ccccc5)cccc4o3)c2c1`, for which the inhibition at 1 µM is 1.91% at MRP1 (ABCC1) and -9.11% at P-glycoprotein (ABCB1) [4]. Further, the inhibition at 5 µM was -19.4% on P-glycoprotein (ABCB1) [3] and 5.14% in data set [5]. Further, in data set [6], the GI50 at 72 h turned out to be 35000 nM. In addition, the Activity entry in the data set on HEK293 [9] is listed as “Non-toxic”. The concentration for half-maximal inhibition (IC50) in data set [7] came out at 180 nM.
As for `COc1ccc2[nH]cc(CCNC(=O)c3cc(=O)c4c(OCc5ccc(C)cc5)cccc4o3)c2c1`, the inhibition at 1 µM on MRP1 (ABCC1) is 1.13%; on P-glycoprotein (ABCB1) [4] it was -4.29%. Also, the inhibition at 5 µM is -21.9% against P-glycoprotein (ABCB1) [3] and 3.09% in data set [5]. In [7], this compound came in with an IC50 of 200 nM.
`COc1ccc2[nH]cc(CCNC(=O)c3cc(=O)c4c(OCc5ccc(Br)cc5)cccc4o3)c2c1`: the inhibition at 1 µM at MRP1 (ABCC1) was 2.58%; on P-glycoprotein (ABCB1) [4], -1.75%. Moreover, the Drug uptake result in the data set on HEK293 [10] and in the data set with HEK293 [11] was “Not Active” throughout. Moreover, the inhibition at 5 µM at P-glycoprotein (ABCB1) [3] is -16.1%; in data set [5], 2.86%. For the same compound, the selectivity ratio in the data set on ABCG2 [8] is 2000. In addition, in the data set with HEK293 [12], the outcome was inactive. Moreover, the Drug metabolism result with HEK293 [13] is recorded as “Not Active”. Besides, the “inhibition (INH)” value in data set [14], in [16] and in [17] was “Active” each time. Further, the Activity in the data set on HEK293 [15] was below 25%. Moreover, in data set [7], the IC50 stood at 110 nM.
With `COc1ccc(CCNC(=O)c2cc(=O)c3c(OCCc4ccc(OC)c(OC)c4)cccc3o2)cc1OC`, the inhibition at 1 µM on MRP1 (ABCC1) was 5.57%; against P-glycoprotein (ABCB1) [4] it was -16.6%. Moreover, the inhibition at 5 µM on P-glycoprotein (ABCB1) [3] is -0.11%; in data set [5] it was 10.8%. The same compound displayed a concentration for half-maximal inhibition (IC50) in data set [7] of 470 nM.
Consider `COc1ccc(CCNC(=O)c2cc(=O)c3c(OCc4ccccc4)cccc3o2)cc1OC`, for which the inhibition at 1 µM is 10.8% on MRP1 (ABCC1) and -25.5% at P-glycoprotein (ABCB1) [4]. Also, the Drug uptake result in the data set with HEK293 [10] and in the data set with HEK293 [11] was “Not Active” each time. Also, the inhibition at 5 µM at P-glycoprotein (ABCB1) [3] is -22.9%. Also, the GI50 at 72 h in data set [6] was 60000 nM. Moreover, the Activity with HEK293 [9] came out at 35%. Also, in the data set with HEK293 [12], the outcome was inactive. In [14], the “inhibition (INH)” value is reported as “Active”.

For orientation: inhibition means the drop in the measured response relative to a control, in per cent. In general, IC50 refers to the midpoint of a concentration-inhibition curve. The low end stands for greater potency, the high end for weaker potency.
